{"data": "Assay results collected from several papers", "target": "Phosphatidylinositol 4,5-bisphosphate 3-kinase catalytic subunit beta isoform (PIK3CB, Homo sapiens, UniProt P42338)", "note": "Lines come from different studies, so protocols differ."}
{"Compound": "CCCCNc1ncc2c(-c3ccc(F)cc3)nn(C[C@H]3CC[C@H](N)CC3)c2n1", "effect on": "target engagement in cells", "action": "inhibitor", "technique": "chemoproteomics", "concentration": "20 mM", "endpoint": "inhibition", "result": "16.7%"}
{"Compound": "CNc1cc(Oc2cc(C(=O)Nc3cc(N4CCN(C)CC4)cc(C(F)(F)F)c3)ccc2C)ncn1", "effect on": "target engagement in cells", "action": "inhibitor", "technique": "chemoproteomics", "cell line": "Huh-7", "concentration": "1 µM", "endpoint": "inhibition", "result": "-11.6%"}
{"Compound": "O=C(N1CCS(=O)(=O)CC1)N1C[C@H](c2ccc(OC(F)(F)F)cc2)C[C@H](c2nc(C3CC3)no2)C1", "effect on": "cell-free assay", "technique": "competition with immobilised ligand", "concentration": "1 µM", "endpoint": "remaining binding", "result": "66%"}
{"Compound": "COc1cc(-c2cc(-c3ccc(N4CCNCC4)cc3)cnc2C)cc(OC)c1OC", "effect on": "enzyme activity", "action": "inhibitor", "concentration": "1 µM", "endpoint": "inhibition", "result": "6%"}
{"Compound": "CS(=O)(=O)Nc1cc(-c2ccc3ncnc(Nc4ccc(F)c(Cl)c4)c3c2)cnc1Cl", "effect on": "enzyme activity", "action": "inhibitor", "technique": "FRET", "concentration": "10 µM", "endpoint": "inhibition", "result": "90 to 100%"}
{"Compound": "Cc1ccc(C(=O)Nc2ccc(CN3CCN(C)CC3)c(C(F)(F)F)c2)cc1C#Cc1cnc2cccnn12", "effect on": "enzyme activity", "action": "inhibitor", "concentration": "23.5 nM", "endpoint": "remaining activity", "result": "99%"}
{"Compound": "COc1cccc2c(NCc3ccccc3)nc(-n3c(N)nc4ccccc43)nc12", "effect on": "target engagement in cells", "action": "inhibitor", "technique": "chemoproteomics", "concentration": "20 mM", "endpoint": "inhibition", "result": "5.6%"}
{"Compound": "CCOCCn1cc(C(=O)Nc2ccc(-n3nc(-c4cccnc4)cc3C(F)(F)F)cn2)ccc1=O", "effect on": "cell-free assay", "technique": "competition with immobilised ligand", "concentration": "1 µM", "endpoint": "remaining binding", "result": "82%"}
{"Compound": "Nc1ncnc2occ(-c3ccc(NC(=O)Nc4cc(C(F)(F)F)ccc4F)cc3)c12", "effect on": "cell-free assay", "action": "inhibitor", "concentration": "20 µM", "endpoint": "remaining signal", "result": "86%"}
